In brackets after ≈: the same amount, converted by molar mass. Bounds are passed on as bounds.

Our source for the MIC values is ChEMBL document CHEMBL3351470, “Synthesis and Structure-Activity Relationships of α-Amino-γ-lactone Ketolides: A Novel Class of Macrolide Antibiotics” (2014).

What all share (format): functional
Experiment [1] deals with Staphylococcus aureus. Put plainly: Antibacterial activity against erythromycin-susceptible Staphylococcus aureus by agar microdilution method. The gist of the method:
(§1)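 Strains from an in-house culture collection (Pliva Research Institute). MIC determined by agar microdilution following NCCLS standards and reported in μg/mL. Erythromycin-susceptible strains are listed as Ery-S; the panel also includes inducibly resistant (iMLS), constitutively resistant (MLSB) and efflux-resistant (M) strains.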

Experiment [2] relates to Staphylococcus aureus. Briefly: Antibacterial activity against macrolide lincosamide- streptogramin B inducibly-resistant Staphylococcus aureus by agar microdilution method. An outline of the steps:
(§2)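 Agar microdilution MIC following NCCLS standards; strains taken from the Pliva Research Institute culture collection. Panel grouped by phenotype: erythromycin-susceptible, inducibly MLS-resistant (iMLS), constitutively MLSB-resistant and efflux-resistant (M). Azithromycin, telithromycin and cethromycin tested alongside as references. MIC reported in μg/mL.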

For experiment [3], the system named is Staphylococcus aureus. Briefly: Antibacterial activity against macrolide lincosamide- streptogramin B-resistant Staphylococcus aureus by agar microdilution method. An outline of the steps:
as §2

For experiment [4], the system named is Streptococcus pneumoniae. Briefly: Antibacterial activity against erythromycin-susceptible Streptococcus pneumoniae by agar microdilution method. The gist of the method:
as §1

Experiment [5] concerns Streptococcus pneumoniae. Put plainly: Antibacterial activity against macrolide lincosamide- streptogramin B inducibly-resistant Streptococcus pneumoniae by agar microdilution method. An outline of the steps:
as §2

Experiment [6] relates to Streptococcus pneumoniae. Briefly: Antibacterial activity against efflux-resistant Streptococcus pneumoniae by agar microdilution method. An outline of the steps: as §2
Experiment [7] concerns Streptococcus pyogenes. Briefly: Antibacterial activity against erythromycin-susceptible Streptococcus pyogenes by agar microdilution method. An outline of the steps:
as §1

Experiment [8] deals with Streptococcus pyogenes. Briefly: Antibacterial activity against macrolide lincosamide- streptogramin B inducibly-resistant Streptococcus pyogenes by agar microdilution method. The gist of the method:
as §2

Experiment [9] has as its system Streptococcus pyogenes. Briefly: Antibacterial activity against efflux-resistant Streptococcus pyogenes by agar microdilution method. An outline of the steps:
as §2

The subject of experiment [10] is Haemophilus influenzae. Briefly: Antibacterial activity against Haemophilus influenzae by agar microdilution method. The gist of the method:
as §1

`CC[C@H]1OC(=O)[C@H](C)C(=O)[C@H](C)[C@@H](O[C@@H]2O[C@H](C)C[C@H](N(C)C)[C@H]2O)[C@](C)(OC)C[C@@H](C)C(=O)[C@H](C)[C@H]2C(N)C(=O)O[C@@]21C` (stereo not given in full): the MIC was 1 µg/mL (≈ 1.6 µM) in experiment [1]; 32 µg/mL (≈ 51.1 µM) in experiment [2]; more than 64 µg/mL in [3]; not above 0.125 µg/mL in experiment [4]; more than 64 µg/mL in [5]; 8 µg/mL (≈ 12.8 µM) in experiment [6]. The MIC is 2 µg/mL (≈ 3.19 µM) in experiment [7], more than 64 µg/mL in experiment [8], 8 µg/mL (≈ 12.8 µM) in experiment [9] and more than 64 µg/mL in experiment [10].

`CC[C@H]1OC(=O)[C@H](C)C(=O)[C@H](C)[C@@H](O[C@@H]2O[C@H](C)C[C@H](N(C)C)[C@H]2O)[C@](C)(OC)C[C@@H](C)C(=O)[C@H](C)[C@H]2C(NC(=O)CCc3ccccc3)C(=O)O[C@@]21C` (stereo not given in full): the MIC in experiment [1] was 4 µg/mL (≈ 5.27 µM); in [2], 8 µg/mL (≈ 10.5 µM); in [3], more than 64 µg/mL; in experiment [4], not above 0.125 µg/mL; in [5], 16 µg/mL (≈ 21.1 µM); in experiment [6], 4 µg/mL (≈ 5.27 µM). The MIC worked out at 0.5 µg/mL (≈ 0.659 µM) in [7], 16 µg/mL (≈ 21.1 µM) in [8], 8 µg/mL (≈ 10.5 µM) in experiment [9] and 16 µg/mL (≈ 21.1 µM) in [10].

With `CC[C@H]1OC(=O)[C@H](C)C(=O)[C@H](C)[C@@H](O[C@@H]2O[C@H](C)C[C@H](N(C)C)[C@H]2O)[C@](C)(OC)C[C@@H](C)C(=O)[C@H](C)[C@H]2C(NC(=O)CCc3ccncc3)C(=O)O[C@@]21C` (stereo not given in full), the MIC in experiment [1] is 4 µg/mL (≈ 5.26 µM); in experiment [2], 8 µg/mL (≈ 10.5 µM); in [3], more than 64 µg/mL; in experiment [4], not above 0.125 µg/mL; in experiment [5], 16 µg/mL (≈ 21.1 µM); in experiment [6], 8 µg/mL (≈ 10.5 µM). Moreover, the MIC in [7] is not above 0.125 µg/mL; in experiment [8] it was 2 µg/mL (≈ 2.63 µM); in [9], 2 µg/mL (≈ 2.63 µM); in experiment [10] it was 2 µg/mL (≈ 2.63 µM).

Take `CC[C@H]1OC(=O)[C@H](C)C(=O)[C@H](C)[C@@H](O[C@@H]2O[C@H](C)C[C@H](N(C)C)[C@H]2O)[C@](C)(OC)C[C@@H](C)C(=O)[C@H](C)[C@H]2C(NC(=O)CCc3cccnc3)C(=O)O[C@@]21C` (stereo not given in full): the MIC was 2 µg/mL (≈ 2.63 µM) in [1]; 4 µg/mL (≈ 5.26 µM) in experiment [2]; more than 64 µg/mL in experiment [3]; not above 0.125 µg/mL in experiment [4]; 4 µg/mL (≈ 5.26 µM) in [5]; 2 µg/mL (≈ 2.63 µM) in experiment [6]. For the same compound, the MIC in experiment [7] is not above 0.125 µg/mL; in [8] it was 4 µg/mL (≈ 5.26 µM); in [9], 2 µg/mL (≈ 2.63 µM); in experiment [10], 8 µg/mL (≈ 10.5 µM).

For the compound `CC[C@H]1OC(=O)[C@H](C)[C@@H](O[C@H]2C[C@@](C)(OC)[C@@H](O)[C@H](C)O2)[C@H](C)[C@@H](O[C@@H]2O[C@H](C)C[C@H](N(C)C)[C@H]2O)[C@](C)(O)C[C@@H](C)CN(C)[C@H](C)[C@@H](O)[C@]1(C)O` [AZITHROMYCIN], the MIC is 1 µg/mL (≈ 1.34 µM) in experiment [1]; more than 64 µg/mL in [2]; more than 64 µg/mL in [3]; not above 0.125 µg/mL in experiment [4]; more than 64 µg/mL in experiment [5]; 4 µg/mL (≈ 5.34 µM) in experiment [6]. In addition, the MIC in [7] was not above 0.125 µg/mL; in experiment [8], more than 64 µg/mL; in experiment [9] it was 1 µg/mL (≈ 1.34 µM); in experiment [10], 1 µg/mL (≈ 1.34 µM).

For `CC[C@H]1OC(=O)[C@H](C)C(=O)[C@H](C)[C@@H](O[C@@H]2O[C@H](C)C[C@H](N(C)C)[C@H]2O)[C@](C)(OC)C[C@@H](C)C(=O)[C@H](C)[C@H]2N(CCCCn3cnc(-c4cccnc4)c3)C(=O)O[C@]12C` [TELITHROMYCIN], the MIC was not above 0.125 µg/mL in [1]; 0.5 µg/mL (≈ 0.616 µM) in experiment [2]; more than 64 µg/mL in experiment [3]; not above 0.06 µg/mL in experiment [4]; not above 0.125 µg/mL in experiment [5]; 0.5 µg/mL (≈ 0.616 µM) in experiment [6]. Moreover, the MIC in [7] is not above 0.06 µg/mL; in experiment [8], 4 µg/mL (≈ 4.93 µM); in experiment [9] it was 0.25 µg/mL (≈ 0.308 µM); in [10] it was 2 µg/mL (≈ 2.46 µM).
